Measured values from ChEMBL document CHEMBL4229355, “Synthesis of 3'-halo-5'-norcarbocyclic nucleoside phosphonates as potent anti-HIV agents” (Eur J Med Chem, 2018).
The source made the active and inactive calls. No cut-off for these calls is given here.

Columns and labels:
[1] = system: Human alphaherpesvirus 1; assay: Antiviral activity against HSV-1; format: functional, organism-based
[2] = Cytotoxicity against human PBMC assessed as reduction in cell growth after 7 days by MTT assay; format: cell-based
Method in brief: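 Percent cell viability plotted against compound concentration and fitted to quadratic curves; CC₅₀ is the concentration reducing cell growth by 50%.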

[3] = system: Zika virus; assay: Antiviral activity against Zika virus; format: functional, organism-based
[4] = system: Human immunodeficiency virus 1; assay: Antiviral activity against HIV1 LAI infected in PHA-P activated human PBMC assessed as reduction in viral replication preincubated with cells for 30 mins followed by viral infection and measured at day 7 post infection by reverse transcriptase activity-based assay; format: functional, organism-based; conditions: Human immunodeficiency virus 1, LAI
Method in brief: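 PHA-P-activated PBMCs (1.5 × 10⁵ cells) pre-treated 30 min with increasing compound concentrations, then infected with HIV-1 LAI at 100 TCID₅₀; supernatants harvested day 7 post-infection and stored at −20 °C. Percent inhibition of RT activity plotted against concentration and fitted to quadratic curves to give EC₅₀. Mean from 3 blood donors.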

[5] = system: dengue virus type 2; assay: Antiviral activity against Dengue virus 2; format: functional, organism-based
[6] = system: Chikungunya virus; assay: Antiviral activity against Chikungunya virus; format: functional, organism-based
[7] = system: Human alphaherpesvirus 2; assay: Antiviral activity against HSV-2; format: functional, organism-based

SMILES	Activity [1]	CC50 at 168 h [2]	Activity [3]	EC50 [4]	Activity [5]	Activity [6]	Activity [7]
O=P(O)(O)CO[C@H]1C[C@@H](n2cnc3c(O)ncnc32)C=C1I (racemic)	inactive	≥ 10 µM	inactive	≥ 10 µM	inactive	inactive	inactive
Nc1nc(O)c2ncn([C@H]3C=C(I)[C@@H](OCP(=O)(O)O)C3)c2n1 (racemic)	inactive	≥ 10 µM	inactive	≥ 10 µM	inactive	inactive	inactive
Nc1ncnc2c1ncn2[C@H]1C=C(I)[C@@H](OCP(=O)(O)O)C1 (racemic)	inactive	≥ 10 µM	inactive	5.9 µM	inactive	inactive	inactive
O=P(O)(O)CO[C@H]1C[C@@H](n2cnc3c(NC4CC4)ncnc32)C=C1I (racemic)	inactive	≥ 10 µM	inactive	≥ 10 µM	inactive	inactive	inactive
Nc1nc2c(ncn2[C@H]2C=C(F)[C@@H](OCP(=O)(O)O)C2)c(=O)[nH]1 (racemic)	inactive	≥ 10 µM	inactive	≥ 10 µM	inactive	inactive	inactive
Nc1ncnc2c1ncn2[C@H]1C=C(F)[C@@H](OCP(=O)(O)O)C1 (racemic)	inactive	≥ 10 µM	inactive	0.88 µM	inactive	inactive	inactive
C[C@H](Cn1cnc2c(N)ncnc21)OCP(=O)(O)O [TENOFOVIR ANHYDROUS]	–	≥ 10 µM	–	1.1 µM	–	–	–
